PfGluPho inh = PfG6PD (Plasmodium falciparum) enzyme inhibition; PfGluPho enzyme, NADPH resazurin-diaphorase fluorescence; 350,000 tested, 0.78% active; AID 504690; inhibition, % at 20 µM;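 active = inhibition reaching at least a set limit at 20 µM in the primary screen, cut at about 59% in these data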;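 also: 0% = DMSO wells with substrate and 100% = DMSO wells lacking glucose-6-phosphate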
HKDC1 inh = inhibitors of human hexokinase HKDC1. 340,000 tested, 0.16% active. recombinant HKDC1, G6PDH/diaphorase resazurin coupled fluorescence. AID 493160. Q2TB90. inhibition, % at 20 µM;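 active = inhibition above about 35% when tested at 20 µM, limit read from the data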;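 also: plate controls were DMSO wells with enzyme for no effect and DMSO wells lacking enzyme for full effect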
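test system = in-house recombinant HK5 (HKDC1) enzyme | amount = HKDC1 at 5 µg/mL | control set = DMSO-enzyme wells negative, buffer-substituted wells positive | compound = one dose of 20 µM, 1% DMSO | schedule = reaction time 90 min, room temperature, protected from light | technique = resorufin fluorescence at 613 nm | reagent = glucose with 1 mM ATP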
ABHD5-PLIN5 inh = blocks binding of human ABHD5 to perilipin-5; Split G. princeps luciferase complementation, luminescence, 4 h; inhibition, % at 4 µM; 360,000 tested, 0.78% active; AID 602281;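 active = inhibition above the mean inhibition across every tested compound plus 3 SD, cut at about 22% in these data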;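 also: 0% = DMSO only wells and the 100% control is not disclosed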
Granule exo inh = blocks lytic granule exocytosis | TALL-104 LAMP-1 surface exposure, flow cytometry; cells stimulated with thapsigargin and PMA | 360,000 tested, 0.66% active | inhibition, % at 10 µM;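 active = inhibition above about 55%, limit read from the data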
Exocytosis CP01 = blocks lytic granule exocytosis; inhibition, % at 10 µM; TALL-104 cells, LAMP-1 externalization, flow cytometry; stimulated with PMA plus thapsigargin; AID 651954; shares compounds with Granule exo inh; 1,500 tested, 11% active; in the data active = inhibition above about 60%;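 also: 0% = stimulated vehicle wells and 100% = unstimulated wells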
* marks the source's active call; other numbers are inactive results; · = no result shown. Sampled rows, rich in hits. Any-hit rate of the full collection: about 2.2%.

SMILES	PfGluPho inh	HKDC1 inh	ABHD5-PLIN5 inh	Granule exo inh	Exocytosis CP01
Fc1cccc(Cc2c(-c3cccc(Cl)c3)nc3c4ccccc4ccn23)c1	·	·	-6.0	-2.8	·
CCN(CC)CCCN(C(=O)c1ccc(Br)cc1)c1nc(-c2ccc(OC)cc2)cs1	22.6	6.7	16.6	62.7*	-8.9
Cc1ccc(-n2nc3c(N4CCC(C(=O)NCc5cccc(F)c5)CC4)nnc(C)c3c2C)cc1	17.7	0.7	5.3	59.0*	8.6
O=C(CSc1nccn(-c2cccc(F)c2)c1=O)Nc1ccc(Cl)cc1F	7.1	0.1	-17.5	76.3*	-9.8
COc1cccc(OC)c1OCCN1CCN(C(c2ccccc2)c2ccccc2)CC1	-15.0	-2.4	-0.1	62.2*	-9.9
COc1cc(CNCCc2ccccc2)cc(Cl)c1OCc1ccccc1	19.1	2.4	14.4	98.8*	7.1
C=C(C)COc1ccc(-c2[nH]ncc2-c2ccc(OC)cc2)c(O)c1	11.0	-2.9	-25.8	1.1	·
O=C(CC1CCCC1)Nc1ccc(Cl)c(S(=O)(=O)N2CCOCC2)c1	0.5	5.8	9.6	1.4	·
COCCNC(=S)N(CCc1c(C)[nH]c2ccc(Cl)cc12)Cc1cccs1	9.8	-0.7	9.0	104.5*	4.8
COc1cccc(OC)c1OCCCN1CCC(Cc2ccccc2)CC1	2.2	-6.4	8.2	67.7*	-11.9
Cc1ccc(-c2nnn(CC(=O)N(Cc3ccco3)C(C(=O)NC3CCCC3)c3cccs3)n2)o1 (stereo not given)	2.5	-5.2	10.3	65.9*	-4.5
Cc1ccc(NC(=O)CSc2nnc(-c3ccoc3C)n2CCCN(C)C)cc1Cl	6.9	-4.1	-2.0	62.6*	-4.8
COc1cc2c(cc1OC)C(CCc1ccccc1)=NCC2	-3.1	-4.0	-3.5	62.7*	-11.9
COc1ccc(CNC(=O)COC(=O)[C@H](Cc2c[nH]c3ccccc23)NC(=O)c2cccs2)cc1	1.1	-8.8	0.4	58.1*	32.7
Cc1ccc(C)c(N(CC(=O)NC2CCCC2)C(=O)CCC(=O)Nc2nccs2)c1	-14.1	2.3	-4.2	78.1*	-11.5
COc1cccc(CNC(=O)[C@@H]2CCCN2C(=O)[C@@H]2CCCN2)c1	·	·	-6.7	-1.8	·
CC(C)NC(=O)C(c1ccc(F)cc1)N(C(=O)CCC(=O)Nc1ccccn1)c1cccc(F)c1 (stereo not given)	-15.7	-3.3	-12.1	7.0	·
COC(=O)[C@]1(C)CCC[C@@]2(C)C3CC[C@@]4(C)C[C@]3(CCC21)CC(=O)N4 (stereo not given in full)	-6.4	-6.7	-6.2	-6.2	·
CN(Cc1ccccc1OCCO)CC1CCCN(CCc2ccc(Cl)cc2)C1 (stereo not given)	-2.2	-1.5	6.7	57.9*	-11.2
Cc1ccc2nc(-c3ccc(NC(=O)Cc4cccs4)cc3)[nH]c2c1	-8.1	-0.4	5.5	68.0*	-12.4
Cc1ccc2sc(N(CCCN(C)C)C(=O)CCS(=O)(=O)c3ccccc3)nc2c1C	34.4	-0.3	16.6	83.9*	53.5
COc1cc(/C=C2\CCC(C3CCCC3)C2=O)ccc1OC(C)C (stereo not given)	5.1	1.2	7.0	-0.7	·
CCN(Cc1ccc(O)cc1)CC1CCCN(CCc2cccc(F)c2)C1 (stereo not given)	14.7	-8.6	-1.6	67.2*	-12.6
O=[N+]([O-])c1cccc(C2(O)COc3ccccc3O2)c1 (stereo not given)	-8.6	-0.7	-10.4	-4.4	·
N#Cc1nc(COc2ccccc2Cl)oc1NCc1ccco1	6.3	1.0	4.2	56.3*	-8.2
SMILES	PfGluPho inh	HKDC1 inh	ABHD5-PLIN5 inh	Granule exo inh	Exocytosis CP01
C=Cc1ccc(CN2CCCN(Cc3ccc(F)cc3)S2(=O)=O)cc1	-3.7	3.2	-9.5	-6.5	·
Cc1ccc(C(c2nnnn2Cc2cccs2)N2CCN(Cc3ccc4c(c3)OCO4)CC2)cc1 (stereo not given)	23.0	2.8	1.3	60.4*	9.1
COc1ccc(-n2c(=S)[nH]c3sc(-c4ccccc4)cc3c2=O)c(OC)c1	-18.1	-0.8	-3.1	-3.2	·
S=C1SCN(Cc2cccnc2)CN1Cc1cccnc1	12.7	-5.5	-3.4	-3.9	·
Cc1cc(Nc2cc(Cl)cc(Cl)c2)nc(N)n1	13.4	-4.3	9.7	61.6*	-10.2
C[C@H]1CN([C@@H](C)CO)C(=O)c2cc(Br)cnc2O[C@@H]1CN(C)S(C)(=O)=O	-19.6	·	11.9	-2.9	·
COCCCNCC(O)COc1ccccc1F (stereo not given)	9.3	-6.0	0.8	-1.1	·
CCOc1ccc(C(=O)Nc2ccc(S(=O)(=O)Nc3nccc(C)n3)cc2)cc1OCC	-0.9	-5.5	-1.1	1.2	·
Cc1cc(C)c(S(=O)(=O)c2ccc(Cl)cc2)c(Cl)n1	23.6	-2.3	1.9	-4.1	·
CCCCN(CCCC)CCNC(=O)CN1C(=O)COc2ccc(S(=O)(=O)N3CCC(C)CC3)cc21	10.1	-5.2	-3.3	-1.2	·
CCOc1ccc(NC(=O)C2CCCN2S(=O)(=O)c2ccc(OCC)cc2)cc1 (stereo not given)	8.4	-3.4	2.6	55.7*	-4.6
CN(c1ccccc1)S(=O)(=O)c1ccc2ccccc2c1	-32.0	8.1	-4.6	65.3*	-3.7
CCN(Cc1ccccc1)S(=O)(=O)c1ccc(C(=O)N(CCCN(C)C)c2nc3c(C)c(C)ccc3s2)cc1	-9.7	-2.8	11.5	59.6*	33.4
O=C(Nc1ccc2nc3n(c(=O)c2c1)CCCCC3)C(=O)N1CCN(c2ccc(F)cc2)CC1	2.7	-0.6	-12.9	-3.3	·
CCOc1ccc(CCNC(=O)C2CSC3(C)CCC(=O)N23)cc1OCC (stereo not given)	-9.8	2.9	-3.4	3.4	·
Fc1cccc(NCCc2c[nH]c3ccccc23)n1	35.7	17.9	2.2	-12.3	·
CCOc1ccccc1CNC(=O)C1CCCN(c2nnc(C)c3c(C)n(-c4ccccc4)nc23)C1 (stereo not given)	35.8	-0.8	16.0	72.5*	9.2
O=C(c1ccc(S(=O)(=O)c2cccc(Cl)c2)c([N+](=O)[O-])c1)N1CCN(Cc2ccccc2)CC1	8.7	10.4	11.3	0.0	·
Cc1ccsc1CNCC(O)c1ccccc1 (stereo not given)	-11.2	-4.9	7.6	6.0	·
NC(=O)c1ccc(NC(=O)c2ccc3c(c2)CCN3S(=O)(=O)c2ccccc2)cc1	7.9	-1.7	14.5	71.9*	-0.7
COc1ccc(C(=O)NCc2nnc(SCC(=O)N3CCCC3)o2)cc1OC	-4.3	-7.0	7.3	11.8	·
CCOC(=O)C1(CCOc2ccccc2)CCN(Cc2ccc(O)c(OCC)c2)CC1	7.8	-1.2	2.0	80.9*	-3.3
CCOc1cccc(CN(CC)CC2CCCN(CCc3cccc(OC)c3)C2)c1O (stereo not given)	27.4	-2.0	-7.0	85.4*	-11.6
O=C(CSc1nc2ccccc2[nH]1)Nc1cc(C(F)(F)F)ccc1N1CCOCC1	-12.2	0.1	1.4	62.4*	-3.2
O=C(CN1C(=O)CCSc2ccc(S(=O)(=O)N3CCCC3)cc21)Nc1ccccc1	-4.0	2.1	2.5	-1.5	·
CN(C(=O)c1cc(COc2ccc(F)cc2Cl)on1)C1CCCc2ccccc21 (stereo not given)	13.3	1.3	-11.5	57.4*	2.0

Screening results: PubChem BioAssay, several laboratories
